Test results as given in ChEMBL document CHEMBL1151261, “Antineoplastic agents. 509: synthesis of fluorcombstatin phosphate and related 3-halostilbenes(1)” (J Nat Prod, 2005).
Converted amounts (≈) assume the structure as drawn.

Key:
KM-20L2 = assay: Cytotoxicity against human KM20L2 cells after 48 hrs by sulforhodamine B assay; format: functional; details: KM-20L2, 48 h
Outline: (§1)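 Human tumor lines exposed to compound for 48 h, then fixed with trichloroacetic acid and stained with sulforhodamine B (NCI standard protocol); optical density read on a microplate reader. GI50 is the concentration giving a 50% reduction in net protein increase, calculated from optical density data.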

DU-145 = assay: Cytotoxicity against human DU145 cells after 48 hrs by sulforhodamine B assay; format: functional; details: DU-145, 48 h; outline: as §1
NCI-H460 = assay: Cytotoxicity against human NCI-H460 cells after 48 hrs by sulforhodamine B assay; format: functional; details: NCI-H460, 48 h; outline: as §1
BXPC-3 = assay: Cytotoxicity against human BxPC3 cells after 48 hrs by sulforhodamine B assay; format: functional; details: BXPC-3, 48 h; outline: as §1
MCF7 = assay: Cytotoxicity against human MCF7 cells after 48 hrs by sulforhodamine B assay; format: functional; details: MCF7, 48 h; outline: as §1
SF-268 = assay: Cytotoxicity against human SF268 cells after 48 hrs by sulforhodamine B assay; format: functional; details: SF-268, 48 h; outline: as §1
P388 = assay: Cytotoxicity against mouse P388 cells after 48 hrs by Coulter particle counting; details: P388, 48 h, read-out: ED50 (the source's name)

Compound	GI50 (KM-20L2) [µg/mL]	GI50 (DU-145) [µg/mL]	GI50 (NCI-H460) [µg/mL]	GI50 (BXPC-3) [µg/mL]	GI50 (MCF7) [µg/mL]	GI50 (SF-268) [µg/mL]	EC50 (P388) [µg/mL]
COc1ccc(/C=C\c2cc(N)c(OC)c(OC)c2)cc1N	0.03 (≈ 0.0999 µM)	0.044 (≈ 0.146 µM)	0.014 (≈ 0.0466 µM)	0.053 (≈ 0.176 µM)	< 0.01	0.076 (≈ 0.253 µM)	0.036 (≈ 0.12 µM)
COc1ccc(/C=C\c2cc(OC)c(OC)c([N+](=O)[O-])c2)cc1[N+](=O)[O-]	0.27 (≈ 0.749 µM)	0.34 (≈ 0.944 µM)	0.24 (≈ 0.666 µM)	0.39 (≈ 1.08 µM)	0.37 (≈ 1.03 µM)	0.59 (≈ 1.64 µM)	> 10
COc1ccc(/C=C\c2cc(OC)c(OC)c(OC)c2)c(O)c1O [COMBRETASTATIN A-1]	0.061 (≈ 0.184 µM)	0.17 (≈ 0.512 µM)	0.74 (≈ 2.23 µM)	4.4 (≈ 13.2 µM)			0.251 (≈ 0.755 µM)
COc1ccc(/C=C\c2cc(Br)c(OC)c(OC)c2)cc1OP(=O)([O-])[O-].[Rb+].[Rb+]	2.6	0.042	0.041	0.56	0.043	0.023	< 0.01
COc1ccc(/C=C\c2cc(O)c(OC)c(OC)c2)cc1N.Cl	1.3	0.012	0.035	1	< 0.01	0.0022	0.0289
C1COCCN1.C1COCCN1.COc1ccc(/C=C\c2cc(F)c(OC)c(OC)c2)cc1OP(=O)(O)O	> 1	0.0046	0.005	0.73	0.0079	0.0087	0.015
COc1ccc(/C=C\c2cc(O)c(OC)c(OC)c2)cc1O	1.2 (≈ 3.97 µM)	0.0043 (≈ 0.0142 µM)	0.19 (≈ 0.628 µM)	2.3 (≈ 7.61 µM)	0.49 (≈ 1.62 µM)	0.0083 (≈ 0.0275 µM)	0.26 (≈ 0.86 µM)
COc1ccc(/C=C\c2cc(Br)c(OC)c(OC)c2)cc1OP(=O)([O-])[O-].[Cs+].[Cs+]	0.48	0.0079	0.0066	0.15	0.0044	0.0064	< 0.01
COc1ccc(/C=C\c2cc(Br)c(OC)c(OC)c2)cc1OP(=O)([O-])[O-].[Na+].[Na+]	0.23	0.0046	0.0028	0.093	0.0041	0.0034	< 0.01
COc1ccc(/C=C\c2cc(O)c(OC)c(OC)c2)cc1[N+](=O)[O-]	1.8 (≈ 5.43 µM)	0.39 (≈ 1.18 µM)	0.31 (≈ 0.936 µM)	2.5 (≈ 7.55 µM)	0.49 (≈ 1.48 µM)	0.62 (≈ 1.87 µM)	0.402 (≈ 1.21 µM)
COc1ccc(/C=C\c2cc(Br)c(OC)c(OC)c2)cc1OP(=O)([O-])[O-].[Ca+2]	0.37	0.0063	0.0068	< 0.001	0.0022	0.0022	0.288
COc1ccc(/C=C\c2cc(F)c(OC)c(OC)c2)cc1OP(=O)([O-])[O-].[K+].[K+]	> 1	0.0037	0.0043	0.548	0.004	0.0039	0.0074
COc1ccc(/C=C\c2cc(O)c(OC)c(OC)c2)cc1N	0.39 (≈ 1.29 µM)	0.035 (≈ 0.116 µM)	0.03 (≈ 0.0996 µM)	0.37 (≈ 1.23 µM)	0.06 (≈ 0.199 µM)	0.04 (≈ 0.133 µM)	0.0174 (≈ 0.0577 µM)
COc1ccc(/C=C\c2cc(Br)c(OC)c(OC)c2)cc1OP(=O)([O-])[O-].[K+].[K+]	0.24	0.0028	0.0029	0.2	0.0035	0.0032	< 0.01
C1CCNCC1.C1CCNCC1.COc1ccc(/C=C\c2cc(F)c(OC)c(OC)c2)cc1OP(=O)(O)O	> 1	0.011	0.022	0.39	0.011	0.0075	0.004
COc1cc(/C=C\c2ccc(OC)c(OP(=O)([O-])[O-])c2OP(=O)([O-])[O-])cc(OC)c1OC.[Na+].[Na+].[Na+].[Na+]	0.53	0.034	0.038	1.5	0.024	0.036	< 0.01
COc1ccc(/C=C/c2cc(OC)c(OC)c(O[Si](C)(C)C(C)(C)C)c2)cc1[N+](=O)[O-]	> 10	2.8 (≈ 6.28 µM)	2.9 (≈ 6.51 µM)	> 10	3.2 (≈ 7.18 µM)	4.1 (≈ 9.2 µM)	2.22 (≈ 4.98 µM)
COc1ccc(/C=C\c2cc(Br)c(OC)c(OC)c2)cc1OP(=O)([O-])[O-].[Li+].[Li+]	0.11	0.0066	0.0026	0.13	0.0039	0.003	< 0.01
COc1ccc(/C=C\c2cc(OC)c(OC)c(OC)c2)cc1OP(=O)([O-])[O-].[Na+].[Na+] [FOSBRETABULIN DISODIUM]	0.034		0.029			0.036	0.0004
COc1ccc(/C=C/c2cc(O)c(OC)c(OC)c2)cc1[N+](=O)[O-]	1.2 (≈ 3.62 µM)	0.36 (≈ 1.09 µM)	0.25 (≈ 0.755 µM)	1.1 (≈ 3.32 µM)	0.56 (≈ 1.69 µM)	0.41 (≈ 1.24 µM)	0.224 (≈ 0.676 µM)
COc1ccc(/C=C\c2cc(F)c(OC)c(OC)c2)cc1OP(=O)([O-])[O-].[Li+].[Li+]	> 1	0.0043	0.0039	0.49	0.0038	0.004	0.019
